Shown are actives, neighbours in structure and some others; about 0.9% of the full set was active somewhere.
S1P4 ag – agonists of human S1P4 receptor | S1P4-expressing cell line, agonist reporter assay | activation, % at 4.98 µM | 0.35% of 220,000 active | AID 1509; in the data active = activation above about 11%;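 note: 0% = DMSO vehicle and 100% = reference agonist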
Mdm2 ligase inh – inhibitors of human Mdm2 E3 ubiquitin ligase | cell-based MDM2 ubiquitination luciferase reporter, 2 h; 0 = plate control, 100 = twice control, blank-subtracted | Q00987 | AID 1230 | 0.11% of 210,000 active | signal enhancement, % at 5 µM;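 active = signal enhancement of 30% or more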;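 note: luminescence tracks abundance of the self-degrading MDM2-luciferase fusion protein; higher signal means inhibition of MDM2 E3 ligase activity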
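Assay system: stable mammalian line carrying autodegrading MDM2–luciferase fusion reporter; amount: 2000 cells seeded into each well; buffer or medium: DMEM; benchmarks: plate control and blank wells; signal: luciferase luminescence; timing: 2 h compound exposure at 37 °C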
S1P4 antagonist – blocks the human S1P4 receptor | O95977 | S1P4-expressing cells, antagonist mode, reporter read-out | inhibition, % at 4.98 µM | 0.26% of 220,000 active | AID 1510; in the data active = inhibition above about 29%;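 note: 0% = wells stimulated with agonist and 100% = vehicle wells without agonist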
Biofilm kill mix – mixture kills Candida albicans biofilm cells; C. albicans biofilm persisters + clotrimazole, fluorescence viability; primary screen in compound mixtures of four per well; inhibition, % at 7.6 µM; 0.02% of 120,000 active;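 active = inhibition above 30.3% in the primary screen of four-compound pools, then above 30% when the compound was retested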;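 note: compounds exposed to preformed 24 h biofilms for 48 h; 0% = untreated biofilm control and 100% = clotrimazole plus chlorhexidine kill blank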
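System: C. albicans CAF4-2 wild-type biofilms; Medium: RPMI/MOPS medium, pH 7.0; Reagent: Clotrimazole, 50 µg/mL; Times: biofilm formation 24 h, compound exposure 48 h, 37 °C; Detection: 2-h Alamar Blue fluorescence, 535/590 nm excitation/emission; Evaluation: percent inhibition of biofilm viability.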
S1P3 antag-1 – blocks the human S1P3 receptor; Q99500; CHO S1P3 NFAT-BLA reporter, FRET fluorescence, antagonist mode; inhibition, % at 4.98 µM; 0.27% of 170,000 active; AID 485;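 active = inhibition above the plate cutoff, the mean inhibition of test wells on that plate plus 3 SD, cut at about 28% in these data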;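 note: cells challenged with S1P at its EC80 of 0.8 µM; blue over green emission ratio from cleaved BLA substrate after 4 h stimulation; 0% = S1P-stimulated wells and 100% = unstimulated DMSO-only wells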
Target sequence (Q99500 whole entry, looked up): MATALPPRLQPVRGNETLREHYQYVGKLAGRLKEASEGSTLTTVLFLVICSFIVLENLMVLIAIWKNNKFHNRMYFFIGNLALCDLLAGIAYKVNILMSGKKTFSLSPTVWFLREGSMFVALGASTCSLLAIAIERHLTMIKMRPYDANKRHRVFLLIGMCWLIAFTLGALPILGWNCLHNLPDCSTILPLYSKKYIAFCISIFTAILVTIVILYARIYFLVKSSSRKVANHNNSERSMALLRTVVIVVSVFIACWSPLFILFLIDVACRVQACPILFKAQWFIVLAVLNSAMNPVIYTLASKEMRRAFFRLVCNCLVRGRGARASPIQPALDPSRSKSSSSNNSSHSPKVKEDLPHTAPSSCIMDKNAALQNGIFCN
S1P3 antag-2 – confirmation of human S1P3 receptor antagonists; shares compounds with S1P3 antag-1; CHO S1P3 NFAT-BLA reporter, FRET, antagonist mode; inhibition, % at 4.98 µM; 30% of 240 active;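 active = inhibition above the hit threshold that was computed for the earlier primary screen, cut at about 30% in these data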;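 note: 0% = S1P-stimulated wells and 100% = unstimulated DMSO-only wells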
* = called active by the depositor; . = not tested or not shown.

SMILES	S1P4 ag	Mdm2 ligase inh	S1P4 antagonist	Biofilm kill mix	S1P3 antag-1	S1P3 antag-2
Oc1ccccc1C1Nc2cccc3cccc(c23)N1	2	-1	-30	.	17	.
COc1ccc(N2CCN(c3cc(C)c4ccc(O)cc4n3)CC2)cc1	0	-14	-10	.	-21	.
O=C(Nc1cccnc1Cl)c1ccc(Cl)c([N+](=O)[O-])c1	-1	-7	2	-4	-1	.
COc1ccc(-c2[nH]ncc2N=Nc2cc(C)cc(C)c2)cc1	1	-5	-24	19	38*	12
N#Cc1nc(Cc2ccccc2)oc1NCCN1CCOCC1	0	32*	-12	.	-51	.
C=CCNCC(=O)N1N=C(c2ccc3ccccc3c2)CC1c1ccc(OC)cc1 (centres undefined)	0	-8	1	14	31*	2
Nc1nc(-c2cccc(NS(=O)(=O)c3ccccc3)c2)cs1	-4	-8	0	.	53*	.
Cc1ccc2nc(C)c3c(c2c1)COC3	1	-4	3	13	30*	-3
O=NN(CCc1ccncc1)c1ccc(OCc2ccccc2)cc1	0	-15	9	4	33*	14
COc1ccc2c(c1)CCc1c(C(=O)NCc3cccnc3)noc1-2	0	-22	-9	.	70*	.
CCOC(=O)/C(=C\c1cccnc1)C(=O)c1cc(C(C)=O)c(Nc2ccccc2)s1	-6	-18	63*	.	.	.
Cn1c2ccccc2c(=O)c2c(=O)n(C3CCCCC3)c(-c3cccs3)nc21	-4	-20	-10	.	.	.
O=C(N/N=C\c1ccc(Cl)s1)c1cccs1	3	31*	-4	.	.	.
CCOC(=O)c1cnc(SC2CC(=O)N(c3ccccc3)C2=O)nc1N (centres undefined)	-1	-4	-11	.	.	.
CC(CCc1ccccc1)NC(=O)C(=O)N1CCOCC1 (centres undefined)	0	-3	-28	20	-9	.
Cc1ccc(S(=O)(=O)N2CC(=NO)C2)cc1	1	-2	4	.	66*	.
Cc1sc(NC(=O)C2C3CCC(O3)C2C(=O)O)nc1-c1ccc(CC(C)C)cc1 (centres undefined)	-1	-15	0	9	106*	-15
COC(=O)c1sccc1NC(=O)CNC(=O)c1ccccc1	-1	-6	-6	5	-15	.
O=C1c2oc3ccccc3c(=O)c2C(c2cccc(Br)c2)N1Cc1ccco1 (centres undefined)	-1	-6	-2	.	12	.
C=CCn1cc(C(C)=O)c(=O)[nH]c1=O	2	-14	-15	9	-11	.
Cn1cc(/C=N/n2cnc3scc(-c4ccc(Cl)cc4)c3c2=O)c2ccccc21	1	-3	-1	.	56*	.
Cc1ccn2cc(C(=O)NCc3ccco3)nc2c1	1	-5	1	12	30*	-13
CCOC(=O)c1nn(-c2ccccc2)c2nc(-c3ccc(OC)cc3)c(C#N)c(=O)n12	0	-6	-8	12	14	.
Cc1cc(C(=O)C(=O)O)c(C)n1-c1ccc(Cl)c(Cl)c1	0	-10	-4	16	-14	.
Cc1ccc2cc(/C=N/Nc3nc4ccccc4[nH]3)c(Cl)nc2c1	2	-68	1	7	46*	8
SMILES	S1P4 ag	Mdm2 ligase inh	S1P4 antagonist	Biofilm kill mix	S1P3 antag-1	S1P3 antag-2
CCn1ncc(CN2CCN(Cc3cccc(OC)c3)C(CCO)C2)c1C (centres undefined)	-1	0	0	6	-9	.
C/C(=N/NC(=O)c1cc(-c2ccc(Cl)s2)[nH]n1)c1ccco1	1	2	11	10	32*	-18
CC(C)(C)c1cnnn1-c1cccc([N+](=O)[O-])c1	2	2	-12	24	-3	.
O=C1c2cccc3c(N4CCCCC4)ccc(c23)C(=O)N1c1ccc(O)cc1	1	-10	-18	12	1	.
CC(=O)Nc1ncc(Cc2cccc(Cl)c2)s1	-2	.	6	10	28*	5
CCOC(=O)COc1cccc2c(=O)n(CC(=O)NCc3ccccc3)ccc12	1	9	27	18	17	.
Cc1cc(S(=O)(=O)NCc2cccs2)ccc1-n1cnnn1	9	0	-17	18	30*	-5
COc1ccc(S(=O)(=O)Nc2cc(C)ccn2)cc1OC	0	2	-6	.	115*	.
CC(Oc1ccccc1Cl)C(=O)N1CCOCC1 (centres undefined)	2	-9	-4	12	46*	-19
Cc1ccccc1C(=O)c1cccn1CC(=O)NCc1ccc2c(c1)OCO2	-2	-16	-8	.	.	.
NC(=O)N/N=C/c1cn(CC(=O)Nc2ccc(F)cc2)c2ccccc12	0	-7	8	14	-1	.
O=C(/C=C/c1cccc([N+](=O)[O-])c1)n1cnc2ccccc21	0	49*	12	3	-11	.
C/C(=N/Nc1ccc([N+](=O)[O-])cc1)c1ccc(C)cc1C	3	3	0	27	33*	22
COc1ccccc1N1CCN(C(c2ccc(C)cc2)c2nnnn2C(C)C)CC1 (centres undefined)	2	38*	-8	.	32	.
CC(C)(C)c1ccc(C(=O)NC(=S)NCc2cccnc2)cc1	3	-3	-3	8	1	.
CCN1CCc2c(sc(NC(=O)Nc3ccc(Cl)c(Cl)c3)c2C(N)=O)C1	0	-5	-7	15	29*	.
CC(C)Cc1nnc(NC(=O)CSc2nc(O)c(-c3ccccc3)c(=O)[nH]2)s1	-2	-92	-2	31	0	.
O=C(Nc1cccc(C(F)(F)F)c1)C1CCCO1 (centres undefined)	-1	1	1	-4	-8	.
C[C@@H]1CC[C@H]2C(=O)N3[C@@H](CC[C@@H](C)[C@@H]3c3ccc(Br)cc3)C(=O)N2[C@H]1c1ccc(Br)cc1	0	.	8	0	-10	.
O=C1OC(c2ccc(Cl)cc2)/C(=C(/O)c2ccccc2)C1=O (centres undefined)	-1	-7	-1	.	.	.
Cc1cc(NC(=O)c2ccc(Cl)cc2)c(C(C)C)cc1O	-1	-7	47*	.	.	.
NC(=O)COC(=O)CCSc1ccc(Cl)cc1	-1	-6	1	14	-6	.
COc1ccccc1-c1cc(SC)c(C#N)c(=O)o1	0	36*	-12	14	7	.
O=C1c2cccc3c(N4CCCCC4)ccc(c23)C(=O)N1c1ccccc1O	-2	-6	18	10	48*	33*
O=C(CCCNS(=O)(=O)c1ccc(Cl)c(Cl)c1)NCCc1ccccn1	0	2	-8	9	-7	.
